For data set [1], the target named is T1, BCRP (ABCG2) ATPase (Homo sapiens, UniProt Q9UNQ0).
T1 sequence (Q9UNQ0 whole entry): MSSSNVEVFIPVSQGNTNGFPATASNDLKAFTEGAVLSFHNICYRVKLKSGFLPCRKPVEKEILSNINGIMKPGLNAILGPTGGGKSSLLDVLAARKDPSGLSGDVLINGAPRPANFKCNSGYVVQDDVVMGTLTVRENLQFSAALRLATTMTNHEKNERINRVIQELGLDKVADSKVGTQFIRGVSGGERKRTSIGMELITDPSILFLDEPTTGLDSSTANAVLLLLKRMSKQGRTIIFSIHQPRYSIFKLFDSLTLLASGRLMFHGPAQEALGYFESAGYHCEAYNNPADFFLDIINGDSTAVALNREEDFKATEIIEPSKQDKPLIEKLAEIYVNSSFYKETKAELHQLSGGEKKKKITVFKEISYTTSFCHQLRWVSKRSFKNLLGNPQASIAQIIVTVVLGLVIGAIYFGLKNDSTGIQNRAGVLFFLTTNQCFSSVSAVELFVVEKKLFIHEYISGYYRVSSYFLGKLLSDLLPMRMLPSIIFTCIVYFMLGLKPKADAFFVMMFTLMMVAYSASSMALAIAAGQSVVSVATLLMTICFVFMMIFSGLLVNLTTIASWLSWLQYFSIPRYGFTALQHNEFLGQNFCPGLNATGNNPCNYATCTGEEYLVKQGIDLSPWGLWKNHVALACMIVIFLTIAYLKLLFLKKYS
Description: Effect on vanadate sensitive BCRP ATPase activity in human S1-M1-80 cell membranes preincubated for 30 mins followed by ATP addition and measured after 1 hr by colorimetric assay.

The species named for data set [2] is Homo sapiens. Description: Selectivity index, ratio of EC50 for inhibition of P-gp (unknown origin) expressed in LCC6MDR cells assessed as reversal of mitoxantrone resistance to EC50 for inhibition of BCRP (unknown origin) expressed in HEK293/R2 cells assessed as reversal of mitoxantrone resistance. It counts as cell-based. The essentials:
(§1)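 Selectivity index is the EC50 in 2008/MRP1 or LCC6MDR divided by the EC50 in HEK293/R2. All three lines were measured by 5-day mitoxantrone co-incubation with modulator, with MTS/PMS read-out at 490 nm.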

Data set [3] is filed under the species Homo sapiens. Description: Selectivity index, ratio of EC50 for inhibition of MRP1 (unknown origin) expressed in 2008/MRP1 cells assessed as reversal of mitoxantrone resistance to EC50 for inhibition of BCRP (unknown origin) expressed in HEK293/R2 cells assessed as reversal of mitoxantrone resistance. It counts as cell-based. The essentials:
as §1

Data set [4] addresses T2, Broad substrate specificity ATP-binding cassette transporter ABCG2 (Homo sapiens, UniProt Q9UNQ0).
T2 sequence (Q9UNQ0 whole entry): T1 sequence (Q9UNQ0 whole entry)
Description: Inhibition of BCRP (unknown origin) expressed in human HEK293/R2 cells assessed as increase in intracellular mitoxantrone accumulation by measuring fold change at 2 uM after 2 hrs in presence of mitoxantrone by flow cytometry analysis relative to control. It counts as cell-based. As to conditions: hek293/r2, 2 h. The essentials:
(§2)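 5 × 10^5 HEK293/pcDNA3.1 or HEK293/R2 cells in 1 mL were incubated 2 hr at 37 °C with 50 μM topotecan or 5 μM mitoxantrone plus 1 or 2 μM modulator, with DMSO as the vehicle control. Cells were washed in cold PBS and resuspended in FACS buffer. Flow cytometry read FL1 (topotecan) or FL4 (mitoxantrone) over 50,000 events, normalized to wild-type cells.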
Background: Flow cytometry measures light scatter and fluorescence of single cells or particles in a stream.

Data set [5] concerns 2008. The data set is described as follows: Selectivity index, ratio of EC50 for inhibition of MRP1 (unknown origin) expressed in 2008/MRP1 cells assessed as reversal of doxorubicin resistance to Inhibition of BCRP (unknown origin) expressed in MCF7/MX100 cells assessed as reversal of topotecan resistance. It counts as cell-based. As to conditions: Homo sapiens. The essentials: (§3)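 Selectivity index is the EC50 against the other transporter's line divided by the EC50 in the BCRP line. All values come from 5-day MTS reversal assays. These use topotecan in HEK293/R2 (0–2000 nM) or MCF7-MX100 (0–100 μM), doxorubicin in 2008/MRP1, and paclitaxel in LCC6MDR, each with modulator at 0–1000 nM.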

The species entered for data set [6] is Homo sapiens. Description: Selectivity index, ratio of EC50 for inhibition of P-gp (unknown origin) expressed in LCC6MDR cells assessed as reversal of paclitaxel resistance to EC50 for Inhibition of BCRP (unknown origin) expressed in MCF7/MX100 cells assessed as reversal of topotecan resistance. It counts as cell-based. The essentials:
as §3

The target of data set [7] is T2, Broad substrate specificity ATP-binding cassette transporter ABCG2. Description: Inhibition of BCRP (unknown origin) expressed in wild type HEK293/pcDNA3.1 cells assessed as increase in intracellular topotecan accumulation at 1 to 2 uM after 2 hrs in presence of topotecan by flow cytometry analysis relative to control. It counts as cell-based. As to conditions: hek293, 2 h, dose 1-2 µM. The essentials: as §2

In data set [8] the test system is HEK293. Description: Effect on BCRP protein expression in human HEK293/R2 cells at 1 to 3 uM after 24 hrs by flow cytometric analysis. In kind it is functional, cell-based. Conditions: dose 1-3 µM. The essentials:
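HEK293/R2 and HEK293/pcDNA3.1 cells were exposed to 0, 1 or 3 μM compound for 24 hr, with 0.1–0.3% DMSO as solvent control. Cells were trypsinized and stained with FITC anti-human BCRP for 45 min at 4 °C, with an IgG2b-FITC isotype control. Surface signal was read by flow cytometry on FL1 over 50,000 events.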

Data set [9] addresses T2, Broad substrate specificity ATP-binding cassette transporter ABCG2. Description: Inhibition of BCRP (unknown origin) expressed in wild type HEK293/pcDNA3.1 cells assessed as increase in intracellular mitoxantrone accumulation at 1 to 2 uM after 2 hrs in presence of mitoxantrone by flow cytometry analysis relative to control. In kind it is cell-based. Conditions: hek293, 2 h, dose 1-2 µM. The essentials:
as §2

For data set [10] the target is unchanged. The data set is described as follows: Inhibition of BCRP (unknown origin) expressed in human HEK293/R2 cells assessed as increase in intracellular topotecan accumulation by measuring fold change at 1 uM after 2 hrs in presence of topotecan by flow cytometry analysis relative to control. It counts as cell-based. As to conditions: hek293/r2, 2 h. The essentials:
as §2

The target is the same in data set [11]. Description: Inhibition of BCRP (unknown origin) expressed in HEK293/R2 cells assessed as fold increase in mitoxantrone accumulation at 1 uM after 4 days by flow cytometry analysis. It counts as cell-based. As to conditions: hek293/r2, 96 h, time 4 day. The essentials: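 HEK293/R2 cells were treated 4 days at 37 °C with 1 μM modulator or 0.1% DMSO, washed, then given the mitoxantrone accumulation assay with flow cytometry read-out. Data are relative to DMSO, N = 5 independent experiments.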

For data set [12] the target is unchanged. Description: Inhibition of BCRP (unknown origin) expressed in human HEK293/R2 cells assessed as increase in intracellular topotecan accumulation by measuring fold change at 2 uM after 2 hrs in presence of topotecan by flow cytometry analysis relative to control. In kind it is cell-based. As to conditions: hek293/r2, 2 h. The essentials: as §2
In data set [13] the test system is L929. Description: Cytotoxicity against mouse L929 cells assessed as reduction in cell viability. It counts as cell-based.
Data set [14] has as its target T2, Broad substrate specificity ATP-binding cassette transporter ABCG2. Description: Inhibition of BCRP (unknown origin) expressed in wild-type HEK293 cells mediated mitoxantrone efflux assessed as intracellular mitoxantrone level at 2 uM preincubated with mitoxantrone for 1 hr followed by compound addition and measured upto 150 mins by flow cytometry analysis. As to conditions: hek293, 2.5 h. It counts as cell-based. The essentials:
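Cells were preloaded with 5 μM mitoxantrone for 1 hr at 37 °C, washed, then kept in drug-free medium with or without 2 μM modulator. Cells were harvested at 0, 30, 60, 90, 120 and 150 min and intracellular mitoxantrone read by flow cytometry (FL4). Level is expressed as % of the 0-min value.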

Activity calls are given as the source filed them. No cut-off for these calls is given here. Some results are limits rather than exact numbers.

In general, IC50 refers to the midpoint of a concentration-inhibition curve.

In the case of `COC(=O)c1cccc(COc2c(-c3ccc(OCCCCc4cn(Cc5ccccc5)nn4)cc3)oc3ccccc3c2=O)c1`, in data set [1], the activity at 1 h is 120%. The Ratio EC50 was 52 in [2], 68 in [3], 167 in [5] and 112 in data set [6]. For the same compound, the “fold change (FC)” value stood at 5.7 in [4], 8.1 in data set [10], 3.8 in data set [11] and 6.8 in [12]. Further, the “inhibition (INH)” value in [7], in data set [9] and in data set [14] was “Not Active” each time. In data set [8], the Activity entry is “inactive”. In addition, the half-maximal inhibitory concentration (IC50) in data set [13] is greater than 100 µM.
